Measured values from ChEMBL document CHEMBL1629529, “Design, synthesis, and evaluation of diarylpyridines and diarylanilines as potent non-nucleoside HIV-1 reverse transcriptase inhibitors” (J Med Chem, 2010).
pEC50: −log10 of the molar value.

Columns and labels:
[1] = Cytotoxicity in human TZM-bl cells after 4 day by XTT assay; assay type: cell-based; conditions: 96 h
[2] = test system: Human immunodeficiency virus 1; assay: Antiviral activity against HIV1 3B infected in human MT2 cells assessed as reduction in p24 antigen level after 4 days by ELISA; assay type: functional, organism-based; conditions: for pEC50: Human immunodeficiency virus 1, 3B, MT2, 96 h, read-out: EC50
Outline: (§1)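 MT-2 cells (10^4/well) were infected with 100 TCID50 virus in RPMI 1640 with 10% FBS, with or without graded compound concentrations, overnight. Supernatant was then replaced with compound-free medium. On day 4 post-infection, supernatant was mixed 1:1 with 5% Triton X-100 and p24 antigen was quantified by ELISA. Percent inhibition was converted to EC50 with CalcuSyn. Tested at least in triplicate.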

MT2 = assay: (§2) Cytotoxicity in human MT2 cells after 4 day by XTT assay; assay type: cell-based; conditions: mt2, 96 h
Outline: (§3)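 MT-2 cells (5 · 10^5/mL) were mixed with an equal volume of graded compound concentrations and incubated 4 days at 37 °C. XTT solution (1 mg/mL) containing 0.02 μM phenazine methosulphate was then added. After 4 h, absorbance at 450 nm was read.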

[3] = Selectivity index, ratio of CC50 for human TZM-bl cells to EC50 for HIV1 NL4-3; assay type: toxicity, cell-based; conditions: for Ratio CC50/EC50: tzm-bl
[4] = Selectivity index, ratio of CC50 for human MT2 cells to EC50 for HIV1 3B; assay type: toxicity, cell-based; conditions: for Ratio CC50/EC50: mt2
Outline: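 SI = CC50/EC50 (p24 ELISA). XTT (1 mg/mL) containing 0.02 μM PMS was added for 4 h, then absorbance was read at 450 nm. CC50 was calculated with CalcuSyn.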

[5] = test system: Human immunodeficiency virus 1; assay: Antiviral activity against multidrug resistant HIV1 RTMDR containing reverse transcriptase L74V, M41L, V106A and T215Y mutant infected in human TZM-bl cells after 4 days by luciferase reporter gene assay; assay type: functional, organism-based; conditions: Human immunodeficiency virus 1, RTMDR, 96 h
[6] = test system: Human immunodeficiency virus 1; assay: Resistance index, ratio of EC50 for multidrug resistant HIV1 RTMDR to EC50 for wild type HIV1 NL4-3; assay type: functional
[7] = test system: Human immunodeficiency virus 1; assay: Antiviral activity against multidrug resistant HIV1 A17 containing reverse transcripatseK103N and Y181C mutation infected in human MT2 cells assessed as reduction in p24 antigen level after 4 days by ELISA; assay type: functional, organism-based; conditions: Human immunodeficiency virus 1, A17, MT2, 96 h; outline: as §1
[8] = test system: Human immunodeficiency virus 1; assay: Resistance index, ratio of EC50 for multidrug resistant HIV1 A17 to EC50 for wild type HIV1 3B; assay type: functional
[9] = test system: Human immunodeficiency virus 1; assay: Antiviral activity against HIV1 NL4-3 infected in human TZM-bl cells after 2 days by luciferase reporter gene assay; conditions: for pEC50: Human immunodeficiency virus 1, NL4-3, TZM-bl, 48 h, read-out: EC50
[10] = test system: Human immunodeficiency virus 1; assay: Antiviral activity against HIV1; assay type: functional, organism-based
[11] = test system: Human immunodeficiency virus 1; assay: Antiviral activity against multidrug resistant HIV1 RTMDR containing reverse transcriptase L74V, M41L, V106A and T215Y mutant infected in human TZM-bl cells after 2 days by luciferase reporter gene assay; conditions: Human immunodeficiency virus 1, RTMDR, 48 h
[12] = as §2; assay type: cell-based; conditions: MT2 cells; outline: as §3

Row | pEC50 [10] | EC50 ([2]; mt2) | SMILES | CC50 [1] | pEC50 [2] | CC50 (MT2) | Ratio CC50/EC50 [3] | Ratio CC50/EC50 [4] | pEC50 [5] | Ratio EC50 [6] | pEC50 [7] | Ratio EC50 [8] | pEC50 [9] | pEC50 [11] | CC50 at 96 h [12] | EC50 ([9]; tzm-bl) | selectivity ratio ([3]; TZM-bl cells, read-out: Ratio CC50/EC50) | selectivity ratio ([4]; MT2 cells, read-out: Ratio CC50/EC50)
1 | – | – | C=CCc1cc(C)c(Oc2ccc(N)c(Nc3ccc(C#N)cc3)n2)c(C)c1 | 8460 nM | 7.17 | 14000 nM | 1228 | 209 | 7.81 | 2.23 | < 5.00 | > 149 | 8.16 | – | – | – | – | –
2 | – | – | Cc1cc(/C=C/C(=O)O)cc(C)c1Oc1ccc([N+](=O)[O-])c(Nc2ccc(C#N)cc2)n1 | 27800 nM | 5.09 | 34800 nM | – | – | – | – | – | – | 4.83 | – | – | – | – | –
3 | 8.52 | – | Cc1cc(C#N)cc(C)c1Oc1cc(Nc2ccc(C#N)cc2)c(N)cc1[N+](=O)[O-] | – | – | – | – | – | – | – | – | – | – | – | – | – | – | –
4 | – | – | C#Cc1cc(C)c(Oc2ccc([N+](=O)[O-])c(Nc3ccc(C#N)cc3)n2)c(C)c1 | – | – | – | – | – | 6.67 | 1.94 | < 5.00 | > 40 | – | – | – | – | – | –
5 | – | – | C#Cc1cc(C)c(Oc2ccc(N)c(Nc3ccc(C#N)cc3)n2)c(C)c1 | – | – | – | – | – | 8.05 | 1.34 | 5.84 | 34 | – | – | – | – | – | –
6 | – | Not Active | Cc1cc(C#CC2CC2)cc(C)c1Oc1ccc([N+](=O)[O-])c(Nc2ccc(C#N)cc2)n1 | – | – | – | – | – | – | – | – | – | < 4.33 | – | – | – | – | –
7 | – | – | Cc1cc(Br)cc(C)c1Oc1ccc([N+](=O)[O-])c(Nc2ccc(C#N)cc2)n1 | > 45700 nM | 7.35 | 65100 nM | > 909 | 1447 | – | 1.55 | < 5.00 | >222 | 7.30 | 7.11 | – | – | – | –
8 | – | – | Cc1cc(/C=C/C#N)cc(C)c1Oc1cc(Nc2ccc(C#N)cc2)c(N)cc1N | 14400 nM | > 7.85 | 18900 nM | 3356 | > 1353 | 8.70 | 0.47 | 5.52 | 128 | 8.37 | – | – | – | – | –
9 | – | – | CC(=O)/C=C/c1cc(C)c(Oc2ccc([N+](=O)[O-])c(Nc3ccc(C#N)cc3)n2)c(C)c1 | > 46700 nM | 6.22 | > 47900 nM | – | – | – | – | – | – | 7.61 | – | – | – | – | –
10 | – | – | Cc1cc(/C=C/C#N)cc(C)c1Oc1ccc(N)c(Nc2ccc(C#N)cc2)n1 | 9750 nM | > 7.85 | 5630 nM | 13732 | > 402 | 9.23 | 0.83 | 6.70 | 14 | 9.15 | – | – | – | – | –
11 | – | – | C=CCc1cc(C)c(Oc2ccc([N+](=O)[O-])c(Nc3ccc(C#N)cc3)n2)c(C)c1 | – | 5.87 | – | – | 27.37 | – | – | – | – | – | – | 39700 nM | Not Active | – | –
12 | – | – | Cc1cc(/C=C/C#N)cc(C)c1Oc1ccc(N)c(Nc2ccc(C#N)cc2)c1 | 25000 nM | > 7.85 | 8830 nM | 45455 | > 631 | – | 3.25 | 6.22 | 43 | 9.26 | 8.75 | – | – | – | –
13 | – | – | Cc1cc(C#CC2CC2)cc(C)c1Oc1ccc(N)c(Nc2ccc(C#N)cc2)n1 | 7450 nM | 6.39 | 5710 nM | 82 | 14 | 6.92 | 1.34 | < 5.00 | > 24 | 7.04 | – | – | – | – | –
14 | – | – | Cc1cc(/C=C/C(=O)O)cc(C)c1Oc1ccc(N)c(Nc2ccc(C#N)cc2)n1 | 18000 nM | 6.20 | 15700 nM | – | – | – | – | – | – | 6.22 | – | – | – | – | –
15 | – | – | Cc1cc(C(O)C[N+](=O)[O-])cc(C)c1Oc1ccc([N+](=O)[O-])c(Nc2ccc(C#N)cc2)n1 (stereo not drawn) | > 44500 nM | 5.77 | 27100 nM | > 145 | 16 | – | – | – | – | 6.51 | – | – | – | – | –
16 | – | – | Cc1cc(/C=C/C#N)cc(C)c1Oc1cc(Nc2ccc(C#N)cc2)c(N)cc1[N+](=O)[O-] | > 47100 nM | > 7.85 | 88200 nM | > 123842 | > 6298 | 9.06 | 2.29 | 7.02 | 6.79 | 9.42 | – | – | – | – | –
17 | – | – | Cc1cc(/C=C/C#N)cc(C)c1Oc1ccc([N+](=O)[O-])c(Nc2ccc(C#N)cc2)c1 | > 48800 nM | 7.43 | > 100000 nM | – | > 2702 | – | 1.63 | < 5.00 | >270 | 7.98 | 7.77 | – | – | 4690 | –
18 | – | – | Cc1cc(Br)cc(C)c1Oc1ccc(N)c(Nc2ccc(C#N)cc2)n1 | 15500 nM | 7.48 | 9610 nM | 2132 | 291 | – | 0.93 | 5.46 | 106 | 8.14 | 8.17 | – | – | – | –
19 | – | – | CC(=O)/C=C/c1cc(C)c(Oc2cc(Nc3ccc(C#N)cc3)c(N)cc2[N+](=O)[O-])c(C)c1 | 5880 nM | 7.33 | 22600 nM | – | – | – | – | – | – | 8.20 | – | – | – | – | –
20 | – | – | Cc1cc(/C=C/C#N)cc(C)c1Oc1cc(Nc2ccc(C#N)cc2)c([N+](=O)[O-])cc1[N+](=O)[O-] | > 44000 nM | 6.43 | 21700 nM | > 453 | 59.35 | – | – | – | – | 7.01 | – | – | – | – | –
21 | – | – | Cc1cc(C#N)cc(C)c1Oc1nc(Nc2ccc(C#N)cc2)nc(N)c1Br [ETRAVIRINE] | 8960 nM | 7.39 | 50700 nM | – | – | 9.00 | – | 6.48 | – | – | – | – | – | – | –
22 | – | – | Cc1cc(C(O)C[N+](=O)[O-])cc(C)c1Oc1ccc(N)c(Nc2ccc(C#N)cc2)n1.Cl (stereo not drawn) | 7020 nM | 7.17 | 20600 nM | 695 | 303 | – | – | – | – | 8.00 | – | – | – | – | –
23 | – | – | Cc1cc(/C=C/C#N)cc(C)c1Oc1ccc([N+](=O)[O-])c(Nc2ccc(C#N)cc2)n1 | > 48700 nM | 7.31 | > 100000 nM | > 6082 | > 2041 | 7.83 | 1.85 | < 5.00 | > 204 | 8.10 | – | – | – | – | –
24 | – | – | Cc1cc(I)cc(C)c1Oc1ccc(N)c(Nc2ccc(C#N)cc2)n1 | – | – | – | – | – | – | 0.67 | 5.71 | 36 | – | – | – | – | – | –
25 | – | – | CC(=O)CCc1cc(C)c(Oc2ccc(N)c(Nc3ccc(C#N)cc3)n2)c(C)c1 | 9250 nM | 7.26 | 18400 nM | 4744 | – | 8.49 | 1.64 | 6.14 | 13 | 8.71 | – | – | – | – | 1840
26 | – | – | Cc1cc(C#N)cc(C)c1Oc1ccc(N)c(Nc2ccc(C#N)cc2)n1 | – | 7.82 | > 100000 nM | 13206 | > 6667 | – | 1.41 | 6.41 | 26 | – | – | – | – | – | –
27 | – | – | CC(=O)/C=C/c1cc(C)c(Oc2cc(Nc3ccc(C#N)cc3)c([N+](=O)[O-])cc2[N+](=O)[O-])c(C)c1 | 24400 nM | 6.46 | > 100000 nM | 167 | > 286 | – | – | – | – | 6.84 | – | – | – | – | –
28 | – | – | Cc1cc(I)cc(C)c1Oc1ccc([N+](=O)[O-])c(Nc2ccc(C#N)cc2)n1 | – | – | – | – | – | – | 1.55 | < 5.00 | >127 | – | – | – | – | – | –
